Laboratory results from ChEMBL document CHEMBL3352721, “Identification, optimization, and pharmacology of acylurea GHS-R1a inverse agonists” (J Med Chem, 2014).
Converted amounts (≈) assume the structure as drawn. One block for each compound: values may come before it. The source made the active and inactive calls. The calls are words filed in the database; no cut-off is given here.

Assays:
[1] = Oral bioavailability in beagle dog at 1 mg/kg; assay type: ADME, organism-based, Canis lupus familiaris; conditions: in vivo
Outline: (§1)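 Oral gavage in male HW rats, beagle dogs or CD-1 mice, vehicle Pluronic F127 in water. EDTA plasma was collected over 24 h and quantified by LC/MS/MS after acetonitrile precipitation. Cmax and bioavailability were obtained by non-compartmental analysis against IV data.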

[2] = Cmax in beagle dog at 1 mg/kg, po; assay type: ADME, organism-based, Canis lupus familiaris; set-up: dose 1 mg/kg, route oral; conditions: in vivo; outline: as §1
[3] = test system: Mus musculus; test: Increase in food intake in po dosed C57Bl6j mouse free feeding model measured in 2 hrs intervals; assay type: functional, organism-based
Outline: (§2)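 Male mice (C57Bl6j, GHSr1-/- or wild-type littermates) were acclimatized 3 weeks to reversed light-dark, then individually housed 7 days and grouped (n=10-12) by baseline intake and body weight. Suspensions in 1% Pluronic F127 or vehicle were gavaged at 10 mL/kg about 1 h before dark onset. Pre-weighed food was reweighed at 2, 4, 6 and 24 h.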

[4] = Volume of distribution at steady state in beagle dog at 1 mg/kg, iv; assay type: ADME, organism-based, Canis lupus familiaris; set-up: dose 1 mg/kg, route intravenous; conditions: in vivo, read-out: Vdss
Outline: (§3)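 Male HW rats, beagle dogs or CD-1 mice received an IV bolus in 5% DMSO/95% hydroxypropyl-β-cyclodextrin (30% w/v). EDTA plasma was sampled over 24 h and assayed by LC/MS/MS after acetonitrile protein precipitation. CL and Vss were obtained by non-compartmental analysis.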

[5] = Unbound fraction in beagle dog plasma; assay type: ADME, cell-free, Canis lupus familiaris
[6] = molecular target: Growth hormone secretagogue receptor type 1 (Rattus norvegicus) (UniProt O08725); test: Displacement of [125I]human ghrelin from rat GHS-R1a expressed in HEK cell membranes after 60 mins by gamma counting method; conditions: hek293
Growth hormone secretagogue receptor type 1 (Rattus norvegicus), sequence (O08725 whole entry, looked up): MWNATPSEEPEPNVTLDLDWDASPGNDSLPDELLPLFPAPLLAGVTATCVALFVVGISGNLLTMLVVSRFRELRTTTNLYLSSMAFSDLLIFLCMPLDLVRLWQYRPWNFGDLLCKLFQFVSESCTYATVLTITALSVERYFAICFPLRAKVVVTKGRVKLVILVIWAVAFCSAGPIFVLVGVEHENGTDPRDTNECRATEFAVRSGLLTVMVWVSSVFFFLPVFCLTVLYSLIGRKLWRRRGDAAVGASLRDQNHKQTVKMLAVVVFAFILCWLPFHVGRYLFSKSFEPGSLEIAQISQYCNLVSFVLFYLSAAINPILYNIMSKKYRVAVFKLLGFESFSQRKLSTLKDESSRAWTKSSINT

[7] = Ratio of plasma concentration in C57Bl6j mouse free feeding model at 30 mg/kg, po after 1 hr to IC50 for mouse GHS-R1a expressed in HEK cell membranes; assay type: ADME, organism-based, HEK293; set-up: dose 30 mg/kg, route oral; conditions: in vivo
Outline: (§4)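 Male mice were kept on a reversed light cycle and given a 1% Pluronic F127 suspension orally (10 mL/kg) about 1 h before dark. Plasma exposure was corrected for mouse plasma protein binding and divided by mouse GHS-R1a binding IC50. Binding was 20 pM [125I]ghrelin displacement on HEK membranes, 60 min rt, pH 7.4, read by gamma counting.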

[8] = Oral bioavailability in CD1 mouse at 5 mg/kg; assay type: ADME, organism-based; conditions: in vivo; outline: as §1
[9] = Volume of distribution at steady state in Han-Wistar rat at 2 mg/kg, iv; assay type: ADME, organism-based; set-up: dose 2 mg/kg, route intravenous; conditions: in vivo, read-out: Vdss; outline: as §3
[10] = (§5) Oral bioavailability in Han-Wistar rat at 2 mg/kg; assay type: ADME, organism-based; conditions: Han-Wistar, in vivo; outline: as §1
[11] = Aqueous solubility at pH 7.4 under thermodynamic conditions; assay type: physicochemical; conditions: buffer, read-out: Therm_solubility
Outline: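 Thermodynamic solubility measured from solid samples in aqueous medium at pH 7.4.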

[12] = Ratio of plasma concentration in C57Bl6j mouse free feeding model at 30 mg/kg, po after 2 hrs to IC50 for mouse GHS-R1a expressed in HEK cell membranes; assay type: ADME, organism-based, HEK293; set-up: dose 30 mg/kg, route oral; conditions: in vivo; outline: as §4
[13] = Cmax in Han-Wistar rat at 2 mg/kg, po; assay type: ADME, organism-based; set-up: dose 2 mg/kg, route oral; conditions: in vivo; outline: as §1
[14] = Unbound fraction in Han-Wistar rat plasma; assay type: ADME, cell-free
[15] = Clearance in beagle dog at 1 mg/kg, iv; assay type: ADME, organism-based, Canis lupus familiaris; set-up: dose 1 mg/kg, route intravenous; conditions: in vivo; outline: as §3
[16] = Clearance in Han-Wistar rat at 2 mg/kg, iv; assay type: ADME, organism-based; set-up: dose 2 mg/kg, route intravenous; conditions: in vivo; outline: as §3
[17] = molecular target: Growth hormone secretagogue receptor type 1 (Homo sapiens, UniProt Q92847); test: Displacement of [125I]human ghrelin from human GHS-R1a expressed in HEK cell membranes after 60 mins by gamma counting method; set-up: species or system HEK293
Growth hormone secretagogue receptor type 1, sequence (Q92847 whole entry): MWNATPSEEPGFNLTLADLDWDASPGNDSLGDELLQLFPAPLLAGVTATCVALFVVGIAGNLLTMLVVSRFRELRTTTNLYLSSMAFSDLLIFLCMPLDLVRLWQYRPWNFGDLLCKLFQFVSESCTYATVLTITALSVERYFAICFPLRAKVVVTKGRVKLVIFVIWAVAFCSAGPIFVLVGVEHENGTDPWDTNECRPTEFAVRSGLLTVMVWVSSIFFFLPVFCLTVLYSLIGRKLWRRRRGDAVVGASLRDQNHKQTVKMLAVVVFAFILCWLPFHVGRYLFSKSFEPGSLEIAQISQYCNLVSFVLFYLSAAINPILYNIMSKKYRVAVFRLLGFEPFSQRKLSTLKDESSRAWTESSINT

[18] = Displacement of [125I]human ghrelin from mouse GHS-R1a expressed in HEK cell membranes after 60 mins by gamma counting method; conditions: hek293
Outline: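 HEK cell membranes stably overexpressing mouse or rat GHS-R1a (4 µg/well) incubated 60 min at rt with 20 pM [125I]human ghrelin and competing compound. Buffer: 50 mM Tris-HCl, 5 mM MgCl2, 0.01% BSA, pH 7.4, plus 10 µM methyl arachidonyl fluorophosphonate. Stopped by filtration over PEI-soaked GF/C filters with ice-cold washes, then gamma counting. IC50 is the mean of ≥2 independent determinations.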

[19] = Lipophilicity, logD of the compound; assay type: physicochemical; conditions: octanol/water
[20] = test system: Mus musculus; test: Increase in food intake in po dosed C57Bl6j mouse free feeding model measured over 24 hrs period; assay type: functional; outline: as §2
[21] = Cmax in CD1 mouse at 5 mg/kg, po; assay type: ADME, organism-based; set-up: dose 5 mg/kg, route oral; conditions: in vivo; outline: as §1
[22] = test system: MDR1; test: Apparent permeability in MDCK cells expressing MDR1 at 10 uM assessed as apical to basolateral side transport; assay type: ADME, cell-based, Canis lupus familiaris; conditions: dog
Outline: (§6)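 MDCK-MDR1 monolayers incubated with compound at 10 µM; permeability measured in both A→B and B→A directions, giving Papp A-B (x10^6 cm/s) and the efflux ratio.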

[23] = test system: MDR1; test: Efflux ratio in MDCK cells expressing MDR1 at 10 uM; assay type: ADME, cell-based, Canis lupus familiaris; conditions: dog; outline: as §6
[24] = Ratio of plasma concentration in C57Bl6j mouse free feeding model at 30 mg/kg, po after 6 hrs to IC50 for mouse GHS-R1a expressed in HEK cell membranes; assay type: ADME, organism-based, HEK293; set-up: dose 30 mg/kg, route oral; conditions: in vivo; outline: as §4
[25] = Volume of distribution at steady state in CD1 mouse at 2 mg/kg, iv; assay type: ADME, organism-based; set-up: dose 2 mg/kg, route intravenous; conditions: in vivo, read-out: Vdss; outline: as §3
[26] = Clearance in CD1 mouse at 2 mg/kg, iv; assay type: ADME, organism-based; set-up: dose 2 mg/kg, route intravenous; conditions: in vivo; outline: as §3
[27] = Unbound fraction in CD1 mouse plasma; assay type: ADME, cell-free
[28] = molecular target: Sodium-dependent dopamine transporter (Homo sapiens, UniProt Q01959); test: Inhibition of DAT (unknown origin)
Sodium-dependent dopamine transporter, sequence (Q01959 whole entry): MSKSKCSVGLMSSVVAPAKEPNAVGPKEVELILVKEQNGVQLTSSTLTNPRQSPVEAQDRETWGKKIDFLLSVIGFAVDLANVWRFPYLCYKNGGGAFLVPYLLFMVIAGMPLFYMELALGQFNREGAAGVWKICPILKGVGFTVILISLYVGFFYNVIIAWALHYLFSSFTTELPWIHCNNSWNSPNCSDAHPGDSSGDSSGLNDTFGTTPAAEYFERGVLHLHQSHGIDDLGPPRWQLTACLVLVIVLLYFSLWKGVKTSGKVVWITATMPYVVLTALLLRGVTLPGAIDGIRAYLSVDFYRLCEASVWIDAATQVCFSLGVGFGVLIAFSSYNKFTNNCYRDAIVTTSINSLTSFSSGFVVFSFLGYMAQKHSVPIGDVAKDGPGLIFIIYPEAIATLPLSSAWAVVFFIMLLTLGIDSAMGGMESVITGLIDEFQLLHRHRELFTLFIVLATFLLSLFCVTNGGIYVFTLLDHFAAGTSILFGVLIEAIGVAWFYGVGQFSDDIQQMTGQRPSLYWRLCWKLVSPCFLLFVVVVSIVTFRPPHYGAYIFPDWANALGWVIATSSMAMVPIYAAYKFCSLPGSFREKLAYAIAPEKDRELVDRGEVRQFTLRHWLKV

[29] = test system: Mus musculus; test: Reduction in free feeding level in po dosed C57Bl6j mouse free feeding model measured in first 6 hrs; assay type: functional, organism-based; outline: as §2
[30] = Volume of distribution at steady state in beagle dog at 2 mg/kg, iv; assay type: ADME, organism-based, Canis lupus familiaris; set-up: dose 2 mg/kg, route intravenous; conditions: in vivo, read-out: Vdss; outline: as §3
[31] = Ratio of drug level in homogenized brain to plasma in CD1 mouse at 7 mg/kg, po measured after 6 hrs by LC-MS/MS method; assay type: ADME, organism-based; set-up: dose 7 mg/kg, route oral; conditions: read-out: BPR
Outline: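 CD-1 mice dosed PO in 1% Pluronic F127. Drug was measured in homogenized brain and in plasma 6 h after dosing and expressed as a brain:plasma ratio. The free ratio used free fraction measured in mouse plasma and rat brain (brain slice or brain homogenate).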

[32] = Cmax in CD1 mouse at 2 mg/kg, po by LC-MS/MS method; assay type: ADME, organism-based; set-up: dose 2 mg/kg, route oral; conditions: in vivo; outline: as §1
[33] = test system: Rattus norvegicus; test: as §5; assay type: ADME, organism-based; conditions: in vivo; outline: as §1
[34] = Oral bioavailability in CD1 mouse at 7 mg/kg; assay type: ADME, organism-based; conditions: in vivo; outline: as §1
[35] = molecular target: Neuronal acetylcholine receptor subunit alpha-4 (Homo sapiens, UniProt P43681); test: Inhibition of alpha4 nAChR (unknown origin)
Neuronal acetylcholine receptor subunit alpha-4, sequence (P43681 whole entry): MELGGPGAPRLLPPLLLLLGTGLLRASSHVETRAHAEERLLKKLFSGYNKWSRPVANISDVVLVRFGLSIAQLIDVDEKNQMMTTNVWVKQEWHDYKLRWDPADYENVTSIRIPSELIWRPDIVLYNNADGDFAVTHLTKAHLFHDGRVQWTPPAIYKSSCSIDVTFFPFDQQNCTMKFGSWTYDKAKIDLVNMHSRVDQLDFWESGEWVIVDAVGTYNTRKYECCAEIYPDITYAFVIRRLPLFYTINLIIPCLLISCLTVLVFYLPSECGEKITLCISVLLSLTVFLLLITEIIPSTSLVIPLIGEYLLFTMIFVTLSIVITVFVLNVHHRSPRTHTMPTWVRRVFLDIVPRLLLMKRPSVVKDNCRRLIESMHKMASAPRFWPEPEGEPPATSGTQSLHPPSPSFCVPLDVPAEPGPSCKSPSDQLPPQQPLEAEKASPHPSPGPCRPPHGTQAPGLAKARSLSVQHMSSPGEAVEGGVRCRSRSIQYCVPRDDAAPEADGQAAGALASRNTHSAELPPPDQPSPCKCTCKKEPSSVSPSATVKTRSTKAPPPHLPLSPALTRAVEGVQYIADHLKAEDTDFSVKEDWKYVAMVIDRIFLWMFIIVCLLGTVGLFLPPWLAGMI

[36] = molecular target: Voltage-gated inwardly rectifying potassium channel KCNH2 (Homo sapiens, UniProt Q12809); test: Inhibition of human ERG at 33 uM
Voltage-gated inwardly rectifying potassium channel KCNH2, sequence (Q12809 whole entry): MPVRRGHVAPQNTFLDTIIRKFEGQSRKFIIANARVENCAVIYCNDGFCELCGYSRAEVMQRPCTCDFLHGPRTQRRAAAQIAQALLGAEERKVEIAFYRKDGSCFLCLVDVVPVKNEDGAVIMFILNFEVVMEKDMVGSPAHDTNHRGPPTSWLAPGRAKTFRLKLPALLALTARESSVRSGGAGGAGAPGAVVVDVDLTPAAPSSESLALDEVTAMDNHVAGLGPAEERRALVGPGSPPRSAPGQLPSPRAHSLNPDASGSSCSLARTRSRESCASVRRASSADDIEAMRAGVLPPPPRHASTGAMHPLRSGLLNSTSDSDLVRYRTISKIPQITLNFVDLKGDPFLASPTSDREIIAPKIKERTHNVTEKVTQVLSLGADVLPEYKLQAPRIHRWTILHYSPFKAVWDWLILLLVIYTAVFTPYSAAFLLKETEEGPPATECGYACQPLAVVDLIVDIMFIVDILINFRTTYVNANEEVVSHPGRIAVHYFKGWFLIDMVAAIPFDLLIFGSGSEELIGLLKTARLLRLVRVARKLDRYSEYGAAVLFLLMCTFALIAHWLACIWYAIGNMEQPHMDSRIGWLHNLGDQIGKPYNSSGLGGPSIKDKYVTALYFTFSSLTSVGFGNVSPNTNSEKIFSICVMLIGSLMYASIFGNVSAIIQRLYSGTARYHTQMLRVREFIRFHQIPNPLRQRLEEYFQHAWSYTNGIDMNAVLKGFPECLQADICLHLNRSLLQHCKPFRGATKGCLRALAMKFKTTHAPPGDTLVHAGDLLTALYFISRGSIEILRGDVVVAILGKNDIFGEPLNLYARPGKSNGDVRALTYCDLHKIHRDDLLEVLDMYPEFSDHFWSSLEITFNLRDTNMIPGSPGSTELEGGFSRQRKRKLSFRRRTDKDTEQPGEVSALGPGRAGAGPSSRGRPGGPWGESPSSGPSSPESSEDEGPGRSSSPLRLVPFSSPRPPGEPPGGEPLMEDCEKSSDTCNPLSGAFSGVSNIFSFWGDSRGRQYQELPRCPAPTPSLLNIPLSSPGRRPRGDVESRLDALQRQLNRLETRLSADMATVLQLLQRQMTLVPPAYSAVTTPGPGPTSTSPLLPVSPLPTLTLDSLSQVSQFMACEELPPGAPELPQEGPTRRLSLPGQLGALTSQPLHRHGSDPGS

[37] = test system: Mus musculus; test: Reduction in free feeding level in po dosed C57Bl6j mouse free feeding model measured over 24 hrs period; assay type: functional, organism-based; outline: as §2
[38] = test system: Mus musculus; test: Reduction in free feeding level in po dosed GHS-R1a knock out C57Bl6j mouse free feeding model measured over 6 hrs; assay type: functional, organism-based; outline: as §2
[39] = Cmax in beagle dog at 2 mg/kg, po; assay type: ADME, organism-based, Canis lupus familiaris; set-up: dose 2 mg/kg, route oral; conditions: in vivo; outline: as §1
[40] = Clearance in beagle dog at 2 mg/kg, iv; assay type: ADME, organism-based, Canis lupus familiaris; set-up: dose 2 mg/kg, route intravenous; conditions: in vivo; outline: as §3
[41] = Cmax in CD1 mouse at 7 mg/kg, po; assay type: ADME, organism-based; set-up: dose 7 mg/kg, route oral; conditions: in vivo; outline: as §1
[42] = Oral bioavailability in beagle dog at 2 mg/kg; assay type: ADME, organism-based, Canis lupus familiaris; conditions: in vivo; outline: as §1

bioavailability [1]: 51%
Cmax [2]: 200 nM
Vd [4]: 4 L/kg
fraction unbound [5]: 0.096
IC50 [6]: 3.6 nM
Ratio [7]: 310
bioavailability [8]: 40%
Vd [9]: 4.9 L/kg
bioavailability [10]: 125%
solubility thermodynamic [11]: 280 µM (≈ 150 µg/mL)
Ratio [12]: 220
Cmax [13]: 340 nM
fraction unbound [14]: 0.08
clearance [15]: 8.1 mL/min/kg
clearance [16]: 24 mL/min/kg
IC50 [17]: 1.3 nM
IC50 [18]: 4.9 nM
logD [19]: 1.8
Cmax [21]: 710 nM
Papp A→B at 10 µM [22]: 7.1 ×10⁻⁶ cm/s
efflux ratio at 10 µM [23]: 4.2
Ratio [24]: 20
Vd [25]: 4.5 L/kg
clearance [26]: 35 mL/min/kg
fraction unbound [27]: 0.13
Structure (SMILES): CN1CCN(CCCS(=O)(=O)c2ccc3nc(NC(=O)NC(=O)c4ccccc4Cl)sc3c2)CC1
Activity [3]: Active
Activity [20]: 19%

Ki [28]: 290 nM
Vd [30]: 0.4 L/kg
Kp at 6 h [31]: 0.21
fraction unbound [5]: 0.016
Cmax [32]: 6500 nM
Vd [9]: 0.7 L/kg
F [33]: 171%
bioavailability [34]: 25%
Cmax [13]: 4500 nM
fraction unbound [14]: 0.002
Ki [35]: 52 nM
clearance [16]: 1.9 mL/min/kg
IC50 [18]: 39 nM
Cmax [39]: 1000 nM
clearance [40]: 10 mL/min/kg
Cmax [41]: 8000 nM
logD [19]: 2.3
Papp A→B at 10 µM [22]: 5.4 ×10⁻⁶ cm/s
Vd [25]: 0.4 L/kg
bioavailability [42]: 31%
clearance [26]: 1.8 mL/min/kg
fraction unbound [27]: 0.009
Structure (SMILES): CN1CCC(S(=O)(=O)c2ccc3nc(NC(=O)NC(=O)c4cc(N5CCOCC5)ccc4Cl)sc3c2)CC1
Activity [29]: Active
inhibition (INH) [36]: Not Active
Activity [37]: inactive
Activity [38]: inactive
